Six compounds from ChEMBL document CHEMBL1141376, “New fluorescent adenosine A1-receptor agonists that allow quantification of ligand-receptor interactions in microdomains of single living cells” (J Med Chem, 2007) can be followed below.

Test [1] has as its target T1, Adenosine receptor A1 (Homo sapiens, UniProt P30542).
T1 sequence (P30542 whole entry): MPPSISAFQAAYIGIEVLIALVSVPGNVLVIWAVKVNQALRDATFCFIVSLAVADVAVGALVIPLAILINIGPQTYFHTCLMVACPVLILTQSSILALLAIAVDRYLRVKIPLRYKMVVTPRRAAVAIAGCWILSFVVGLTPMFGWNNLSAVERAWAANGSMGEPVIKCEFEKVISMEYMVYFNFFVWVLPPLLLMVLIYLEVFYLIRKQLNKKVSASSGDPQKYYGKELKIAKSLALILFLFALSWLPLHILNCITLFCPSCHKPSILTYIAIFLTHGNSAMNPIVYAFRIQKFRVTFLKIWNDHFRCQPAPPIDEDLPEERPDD
Nature of the test: (§1) Agonist activity at adenosine A1 receptor assessed as inhibition of forskolin-stimulated [3H]cAMP accumulation in CHO cells. It counts as functional, cell-based. The procedure, abridged: (§2)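 Clonal CHO cells stably expressing human A1 (CHO-A1H) or human A3 (CHO-A3) grown to confluence in 24-well dishes. Labelled with [3H]adenine 2 h at 37 °C in HEPES-buffered Hank's, washed, rolipram 10 µM 15 min. Agonist 5 min, then forskolin 3 µM a further 10 min. Stopped with HCl; [3H]-cAMP isolated on alumina columns, scintillation counted. pEC50 from sigmoidal fits; triplicate determinations.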
For orientation: cAMP levels reflect the balance of adenylyl cyclase and phosphodiesterase activity.

Test [2] deals with T2, Adenosine receptor A1 (Homo sapiens) (UniProt P30542).
T2 sequence (whole entry): T1 sequence (P30542 whole entry)
The test is described as §1. It counts as functional, cell-based. Particulars: concentration not given here. The procedure, abridged: as §2

The target in test [3] is T3, Adenosine receptor A3 (Homo sapiens, UniProt P0DMS8).
T3 sequence (P0DMS8 whole entry): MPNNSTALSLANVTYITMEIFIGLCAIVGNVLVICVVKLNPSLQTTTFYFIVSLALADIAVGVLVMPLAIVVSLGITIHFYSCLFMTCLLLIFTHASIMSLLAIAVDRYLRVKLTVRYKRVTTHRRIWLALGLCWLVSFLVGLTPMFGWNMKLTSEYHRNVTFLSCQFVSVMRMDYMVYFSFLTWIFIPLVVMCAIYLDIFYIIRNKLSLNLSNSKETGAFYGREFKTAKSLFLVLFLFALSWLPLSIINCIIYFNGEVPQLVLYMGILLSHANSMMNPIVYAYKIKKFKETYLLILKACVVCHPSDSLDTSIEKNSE
Nature of the test: Activity at human adenosine A3 receptor assessed as inhibition of forskolin-stimulated cAMP accumulation in CHO cells. The class given is functional, cell-based. The method, boiled down:
as §2

Test [4] concerns the target T1, Adenosine receptor A1. The experiment in a line: (§3) Displacement of [3H]DPCPX from human adenosine A1 receptor in CHO cells. The class given is cell-based. The procedure, abridged: (§4)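 Whole confluent CHO-A1H cells in serum-free DMEM/F12 with competing ligand plus [3H]-DPCPX 1 nM final, 2 h at 37 °C in 5% CO2. Nonspecific binding with 10 µM XAC. Washed twice with cold PBS, scintillant added, counted.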
A general note: Displacement assays read how much labelled ligand stays bound in the presence of the test substance.

Test [5] deals with T2, Adenosine receptor A1 (Homo sapiens). The description is as §3. The class given is cell-based. Conditions: concentration not given here. The procedure, abridged:
as §4

Test [6] addresses Adenosine receptor A2a (Homo sapiens, UniProt P29274). Nature of the test: Activity at human adenosine A2A receptor assessed as stimulation of [3H]cAMP accumulation in CHO cells. The class given is functional, cell-based.
The target in test [7] is T2, Adenosine receptor A1 (Homo sapiens). The experiment in a line: Ratio of pEC50 to pKd at human adenosine A1 receptor in CHO cells. The class given is cell-based. The procedure, abridged:
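Derived as the difference between -log EC50 from forskolin (3 µM)-stimulated [3H]-cAMP inhibition in CHO-A1H cells and -log KD from inhibition of 1 nM [3H]-DPCPX binding to intact CHO-A1H cells.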

The target of test [8] is T1, Adenosine receptor A1. Nature of the test: Activity at human adenosine A1 receptor assessed as inhibition of forskolin-stimulated cAMP accumulation in CHO cells. It counts as functional, cell-based. The procedure, abridged:
as §2

Test [9] addresses T4, Adenosine receptor A2b (Homo sapiens, UniProt P29275).
T4 sequence (P29275 whole entry): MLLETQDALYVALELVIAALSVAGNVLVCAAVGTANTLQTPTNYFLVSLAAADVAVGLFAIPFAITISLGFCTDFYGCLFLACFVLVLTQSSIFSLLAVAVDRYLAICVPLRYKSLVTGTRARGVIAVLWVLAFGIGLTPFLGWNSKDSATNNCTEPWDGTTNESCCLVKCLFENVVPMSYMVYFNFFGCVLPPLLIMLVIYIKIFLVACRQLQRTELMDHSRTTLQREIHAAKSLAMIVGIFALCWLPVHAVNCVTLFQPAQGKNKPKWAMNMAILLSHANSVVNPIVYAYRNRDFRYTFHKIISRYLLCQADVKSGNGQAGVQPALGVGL
The experiment in a line: Activity at human adenosine A2B receptor assessed as stimulation of [3H]cAMP accumulation in CHO cells. The class given is functional, cell-based. The procedure, abridged: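 CHO cells expressing human A2B receptor, confluent in 24-well dishes, [3H]adenine-labelled 2 h at 37 °C in HEPES-buffered Hank's, then rolipram 10 µM 15 min. Agonist added 10 min without forskolin. HCl termination, alumina-column isolation of [3H]-cAMP, scintillation counting. pEC50 by sigmoidal curve fitting; each experiment in triplicate.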

Sequence of Adenosine receptor A2a (P29274 whole entry): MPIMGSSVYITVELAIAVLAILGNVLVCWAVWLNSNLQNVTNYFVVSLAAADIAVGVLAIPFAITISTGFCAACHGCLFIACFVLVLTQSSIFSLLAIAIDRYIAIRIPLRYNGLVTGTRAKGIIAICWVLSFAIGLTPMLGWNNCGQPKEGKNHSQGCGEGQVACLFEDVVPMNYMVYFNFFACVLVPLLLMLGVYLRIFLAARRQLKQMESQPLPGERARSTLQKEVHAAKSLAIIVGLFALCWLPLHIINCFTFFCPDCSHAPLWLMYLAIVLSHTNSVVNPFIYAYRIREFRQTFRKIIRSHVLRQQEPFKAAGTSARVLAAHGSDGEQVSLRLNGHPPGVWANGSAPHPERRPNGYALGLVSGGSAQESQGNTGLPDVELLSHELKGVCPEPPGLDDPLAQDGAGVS

In general, EC50 refers to the concentration giving half of the maximal effect. As usually defined, the inhibition is how much of the control response was suppressed. As to `CCNC(=O)[C@H]1O[C@@H](n2cnc3c(NCCCCCNC(=O)CCCCCNC(=O)COc4ccc(/C=C/C5=[N+]6C(=Cc7ccc(-c8cccs8)n7[B-]6(F)F)C=C5)cc4)ncnc32)[C@H](O)[C@@H]1O`, the EC50 in test [1] is 0.708 nM. For the same compound, in test [2], the inhibition was found to be 96%.

One may read the Kd as the constant that tells how readily two partners part at equilibrium. A high value points to lower affinity. For `CCNC(=O)[C@H]1O[C@@H](n2cnc3c(NCCCCNC(=O)CCCCCNC(=O)COc4ccc(/C=C/C5=[N+]6C(=Cc7ccc(-c8cccs8)n7[B-]6(F)F)C=C5)cc4)ncnc32)[C@H](O)[C@@H]1O`, the EC50 is 3.39 nM in test [1]; 2.69 nM in test [3]; 174 nM in [6]; 3.39 nM in test [8]; 2040 nM in [9]. For the same compound, the inhibition in [2] stood at 99%; in test [5] it was 49.3%. The compound also gave a Kd in [4] of 158 nM. Moreover, the Ratio in [7] amounted to 1.67.

Regarding `O=C(CCCCCNC(=O)COc1ccc(/C=C/C2=[N+]3C(=Cc4ccc(-c5cccs5)n4[B-]3(F)F)C=C2)cc1)NCCCCNc1ncnc2c1ncn2[C@@H]1O[C@H](CO)[C@@H](O)[C@H]1O`, the EC50 in [1] was 5.13 nM. The inhibition in test [2] worked out at 96%; in test [5], 48.1%. The Kd in [4] was 224 nM. Further, in [7], the Ratio stood at 1.64.

Turning to `CCNC(=O)[C@H]1O[C@@H](n2cnc3c(N)ncnc32)[C@H](O)[C@@H]1O`, the results for the inhibition in test [2] and in test [5] were 98% and 83.3%, respectively.

In the case of `CCNC(=O)[C@H]1O[C@@H](n2cnc3c(NCCCNC(=O)CCCCCNC(=O)COc4ccc(/C=C/C5=[N+]6C(=Cc7ccc(-c8cccs8)n7[B-]6(F)F)C=C5)cc4)ncnc32)[C@H](O)[C@@H]1O`, the EC50 in test [1] was 0.692 nM. In addition, the inhibition in test [2] was found to be 92%; in test [5] it was 50.9%. For the same compound, the affinity in test [4], expressed as Kd, was 245 nM. Besides, the Ratio in test [7] was 2.55.

Turning to `CCNC(=O)[C@H]1O[C@@H](n2cnc3c(NCCCCCCCCNC(=O)CCCCCNC(=O)COc4ccc(/C=C/C5=[N+]6C(=Cc7ccc(-c8cccs8)n7[B-]6(F)F)C=C5)cc4)ncnc32)[C@H](O)[C@@H]1O`, the EC50 in [1] is 12 nM. Moreover, the inhibition in test [2] turned out to be 77%.
